What all share (assay type): cell-based
The subject of one experiment is NFAT. The experiment can be described thus: GFP-NFAT translocation in RBL-2H3 cells. As to conditions: 10 μM, thapsigargin 1 μM then 2 mM Ca2+ re-addition. In a few lines:
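RBL-2H3 cells electroporated with GFP-NFAT (20 μg DNA, 300 V, 275 μF) 12–18 h beforehand, on coverslips. In nominally Ca2+-free buffer, stores depleted with 1 μM thapsigargin for 5 min, then 2 mM CaCl2 added. Test compound at 10 μM in all buffers. Basal taken before depletion. Cells fixed in paraformaldehyde with DAPI-stained nuclei. Nuclear/cytosolic GFP intensity ratio measured; ≥18 cells per condition.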

A further experiment relates to RBL-2H3 cells. Kind of experiment: Degranulation assay. As to conditions: ionomycin 0.4 μM. The method in brief: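 RBL-2H3 cells grown to confluency, washed in RBL-2H3 buffer with 2 mM CaCl2, all incubations at 37°C. Test compound (3 or 10 μM) for 15 min, then ionomycin 0.4 μM final for 30 min. Stopped with 0.4 M glycine (pH 10.7), A405 read. Untreated and 2% triton-lysed cells served as basal/maximal references. n = 3 passages.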

For experiment [1], the target named is CRAC currents in native RBL-2H3 cells (Rattus norvegicus, UniProt Q5M848). Kind of experiment: Patch-clamp of CRAC currents in native RBL-2H3 cells. As to conditions: for Effect on CRAC Ca2+ entry-mediating conductance: 3 μM pre-incubation. The method in brief:
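Whole-cell recording of native RBL-2H3 cells at room temperature. Stores depleted passively by 20 mM EGTA in the Cs-methanesulphonate pipette solution (pH 7.2). Bath contained 20 mM CaCl2 (pH 7.4). Ramps from −90 to +90 mV over 1 s, holding +30 mV. Test compound at 3 μM, pre-incubated or applied acutely. Net current (minus basal) read at −85 mV 300 s after break-in; n ≥ 6 cells.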
A general note: The patch-clamp technique gives a direct electrical read-out from membranes.

Another experiment deals with T1, TRPC3 (Homo sapiens, UniProt Q13507).
T1 sequence (Q13507 74-921 limits assumed): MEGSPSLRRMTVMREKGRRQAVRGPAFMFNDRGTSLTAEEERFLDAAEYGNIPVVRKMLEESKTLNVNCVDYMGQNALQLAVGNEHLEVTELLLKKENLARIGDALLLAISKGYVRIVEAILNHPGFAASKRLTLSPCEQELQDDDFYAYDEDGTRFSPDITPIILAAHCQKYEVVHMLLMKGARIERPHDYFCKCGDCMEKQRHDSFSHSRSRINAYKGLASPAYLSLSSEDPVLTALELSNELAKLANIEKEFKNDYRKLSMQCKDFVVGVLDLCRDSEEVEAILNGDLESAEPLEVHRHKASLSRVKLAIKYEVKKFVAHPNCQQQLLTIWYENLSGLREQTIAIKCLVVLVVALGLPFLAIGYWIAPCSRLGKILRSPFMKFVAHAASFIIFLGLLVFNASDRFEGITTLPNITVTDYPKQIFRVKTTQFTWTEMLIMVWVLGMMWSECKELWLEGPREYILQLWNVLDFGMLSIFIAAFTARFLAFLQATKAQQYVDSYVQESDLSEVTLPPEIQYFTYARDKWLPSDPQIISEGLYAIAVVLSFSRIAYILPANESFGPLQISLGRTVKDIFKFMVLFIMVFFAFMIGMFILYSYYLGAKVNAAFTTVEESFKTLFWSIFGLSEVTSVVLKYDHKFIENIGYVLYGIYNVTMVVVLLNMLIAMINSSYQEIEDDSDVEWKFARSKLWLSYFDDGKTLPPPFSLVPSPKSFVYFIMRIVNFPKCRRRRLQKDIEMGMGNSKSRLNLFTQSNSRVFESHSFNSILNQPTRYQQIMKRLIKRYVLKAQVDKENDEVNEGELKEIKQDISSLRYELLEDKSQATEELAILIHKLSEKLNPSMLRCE
The experiment can be described thus: Patch-clamp of TRPC3 currents in HEK293 cells transiently expressing TRPC3. As to conditions: 3 μM pre-incubation, carbachol.

The next experiment has as its target STIM1/Orai1 (Homo sapiens, UniProt Q96D31). The method in brief: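 Whole-cell recording at room temperature in HEK293 transiently co-expressing CFP-STIM1 and YFP-Orai1. CRAC activated by 20 mM EGTA in the pipette with 10 mM CaCl2 in the bath. Bath then switched to divalent-free solution to carry Na+ current. Test compound (10 μM) applied acutely; current followed over time; n = 4 cells.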

Experiment [2] has as its target STIM1/Orai1-mediated SOCE (Rattus norvegicus, UniProt Q5M848). The experiment can be described thus: Fura-2 Ca2+ re-addition, thapsigargin-depleted native RBL-2H3 cells. The method in brief: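 Native RBL-2H3 cells were loaded with 2 μM Fura-2-AM for 45 min and perfused in Ca2+-free extracellular solution at room temperature. Stores depleted with 1 μM thapsigargin for 5 min. Test compound present ≥5 min before and throughout. Ca2+ entry evoked by 2 mM Ca2+ re-addition; 340/380 nm ratio read (510 nm emission). Inhibition expressed as % of control peak entry. IC50 by 4-parameter logistic fit; 3–5 experiments, 29–80 cells.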

In general, pIC50 refers to −log10 of the IC50, conventionally taken in molar units. Higher therefore signals a low IC50.

pIC50: −log10 of the molar value.

Sequence of CRAC currents in native RBL-2H3 cells (Q5M848 whole entry): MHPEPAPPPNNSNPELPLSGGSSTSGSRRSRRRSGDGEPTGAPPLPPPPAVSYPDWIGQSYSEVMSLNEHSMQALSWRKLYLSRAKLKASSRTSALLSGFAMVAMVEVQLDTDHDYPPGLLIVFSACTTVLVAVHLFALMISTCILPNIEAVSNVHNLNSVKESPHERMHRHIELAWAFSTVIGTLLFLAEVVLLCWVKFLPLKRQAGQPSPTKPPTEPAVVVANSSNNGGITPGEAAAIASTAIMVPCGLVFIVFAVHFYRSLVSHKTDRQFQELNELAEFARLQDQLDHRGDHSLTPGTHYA
Sequence of STIM1/Orai1-mediated SOCE (Q5M848 whole entry, the tested form may be a part): as the sequence (Q5M848 whole entry) above
Sequence of STIM1/Orai1 (Q96D31 whole entry, species assumed): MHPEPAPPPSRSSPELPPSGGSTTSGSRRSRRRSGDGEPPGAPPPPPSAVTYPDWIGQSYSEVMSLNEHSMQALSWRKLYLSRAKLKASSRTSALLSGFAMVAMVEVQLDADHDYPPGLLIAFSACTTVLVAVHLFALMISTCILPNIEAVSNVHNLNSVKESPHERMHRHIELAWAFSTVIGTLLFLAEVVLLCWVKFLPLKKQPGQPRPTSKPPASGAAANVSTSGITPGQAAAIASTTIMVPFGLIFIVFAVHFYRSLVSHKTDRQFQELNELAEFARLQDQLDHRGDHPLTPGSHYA
Sequence of STIM1/Orai1 (Q13586 23-685 partner, species assumed): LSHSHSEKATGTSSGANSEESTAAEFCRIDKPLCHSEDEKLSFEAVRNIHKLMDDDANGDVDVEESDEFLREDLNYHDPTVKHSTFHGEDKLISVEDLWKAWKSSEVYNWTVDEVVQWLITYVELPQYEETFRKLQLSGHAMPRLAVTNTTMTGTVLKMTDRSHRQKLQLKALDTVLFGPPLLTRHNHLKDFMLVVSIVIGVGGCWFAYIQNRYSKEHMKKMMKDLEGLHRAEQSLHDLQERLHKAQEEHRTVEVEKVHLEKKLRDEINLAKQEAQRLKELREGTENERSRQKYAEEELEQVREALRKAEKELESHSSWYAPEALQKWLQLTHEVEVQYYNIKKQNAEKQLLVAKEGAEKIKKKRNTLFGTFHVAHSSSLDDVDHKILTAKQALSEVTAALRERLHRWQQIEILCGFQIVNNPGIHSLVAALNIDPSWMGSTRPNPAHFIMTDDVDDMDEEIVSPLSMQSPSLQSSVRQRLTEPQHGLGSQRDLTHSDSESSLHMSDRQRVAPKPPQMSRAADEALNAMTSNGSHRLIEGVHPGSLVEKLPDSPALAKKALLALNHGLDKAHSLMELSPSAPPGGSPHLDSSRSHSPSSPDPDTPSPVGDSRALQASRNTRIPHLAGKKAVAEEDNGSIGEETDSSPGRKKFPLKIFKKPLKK

Turning to `CCOC(=O)c1cnn(-c2ccc(NC(=O)C(Cl)=C(Cl)Cl)cc2)c1C(F)(F)F` [Pyr3, ethyl 1-(4-(2,3,3-trichloroacrylamido)phenyl)-5-(trifluoromethyl)-1H-pyrazole-4-carboxylate], the “Effect on NFAT translocation” value with NFAT is “clearly inhibited NFAT translocation”. Besides, the “Effect on ionomycin-initiated degranulation” value with RBL-2H3 cells (3 μM) is recorded as “substantially reduced degranulation”; with RBL-2H3 cells (10 μM), “suppressed responses down to basal levels”. Also, in experiment [1], the “Effect on CRAC Ca2+ entry-mediating conductance” value is on record as “completely eliminated”. Besides, in experiment [1] (acute administration, 3 μM, native RBL-2H3 cells), the “Effect on native CRAC currents upon acute administration” value was “rapidly suppresses”. Further, the “Effect on TRPC3 Ca2+ entry-mediating conductance” value on TRPC3 is “completely eliminated”. Besides, the “Effect on divalent-free sodium current through CRAC pore” value at STIM1/Orai1 (10 μM, divalent-free conditions) was “affecting sodium influx through it”. Also, the “Effect on reconstituted CRAC pore currents upon acute administration” value on STIM1/Orai1 (HEK293 expressing STIM1 and Orai1, passive store depletion with EGTA) is reported as “acutely blocks a reconstituted CRAC pore in a dose-dependent, non-reversible manner”.

As to `Cc1nnsc1C(=O)Nc1ccc(-n2nc(C(F)(F)F)cc2C(F)(F)F)cc1` [Pyr2, N-(4-(3,5-bis(trifluoromethyl)-1H-pyrazole-1-yl)phenyl)-4-methyl-1,2,3-thiadiazole-5-carboxamide], the negative-log IC50 (pIC50) in experiment [2] was 6.23. For the same molecule, the “Higher potency in SOCE model than in TRPC3-ROCE model, orders of magnitude” value in experiment [2] (RBL-2H3 SOCE vs TRPC3 ROCE) came out at 0.85 OM. The “Higher potency in SOCE model than in TRPC3-ROCE model” value in experiment [2] (ratio of IC50 values, RBL-2H3 SOCE vs TRPC3 ROCE) is recorded as “sevenfold”. Also, the “Effect on NFAT translocation” value with NFAT was “clearly inhibited NFAT translocation”. For the same molecule, the “Effect on ionomycin-initiated degranulation” value with RBL-2H3 cells (3 μM) is recorded as “substantially reduced degranulation”; in the experiment with RBL-2H3 cells (10 μM), “suppressed responses down to basal levels”. For the same molecule, the “Effect on CRAC Ca2+ entry-mediating conductance” value in experiment [1] is “completely eliminated”. For the same molecule, the “Effect on TRPC3 Ca2+ entry-mediating conductance” value on TRPC3 is recorded as “completely eliminated”.

(Values after article PMC3525873 (British Journal of Pharmacology, 2012).)
